# According to ChEMBL document CHEMBL1158829, “Oxygenated pimarane diterpenes from Kaempferia marginata” (J Nat Prod, 2005):
# Experiments:
# [1] = test system: Mycobacterium tuberculosis; experiment: Antitubercular activity against Mycobacterium tuberculosis H37Ra after 4 days by microplate alamar blue assay; format: functional; conditions: 96 h
# How it was run: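 Mycobacterium tuberculosis H37Ra tested by Microplate Alamar Blue Assay, reporting minimum inhibitory concentration (MIC). Rifampicin, kanamycin and isoniazid were the positive controls.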
# Plasmodium falciparum = experiment: Antimalarial activity against multidrug-resistant Plasmodium falciparum K1 after 42 hrs by [3H]hypoxanthine uptake; format: functional, organism-based
# How it was run: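 Plasmodium falciparum K1 (multidrug-resistant) was kept in continuous culture. In vitro activity was quantified with a microculture radioisotope technique.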
# Candida albicans = experiment: Antifungal activity against Candida albicans ATCC 90028 by XTT assay; format: functional, organism-based
# How it was run: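 Candida albicans ATCC 90028 tested by a tetrazolium/formazan colorimetric method, with IC50 as the read-out. Amphotericin B served as the positive control and DMSO as the negative control.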
Structure (SMILES),MIC [1],IC50 (Plasmodium falciparum),IC50 (Candida albicans)
C=C[C@]1(C)C=C2CC[C@]3(C)[C@](C)(CCC[C@]3(C)O)[C@@]2(C)CC1,25 µg/mL,,
C=C[C@]1(C)C=C2C(=O)C[C@H]3C(C)(C)C[C@H](O)[C@H](O)[C@]3(C)[C@H]2CC1,> 100 µg/mL,,
C=C[C@]1(C)C=C2CC[C@]3(C)[C@](C)(CC[C@H](C(C)=O)[C@]3(C)O)[C@@]2(C)CC1,50 µg/mL,,
C=C[C@]1(C)C=C2CC[C@H]3C(C)(C)CC[C@H](O)[C@]3(C)[C@H]2[C@H](O)C1,,3.2 µg/mL,
C=C[C@]1(C)C=C2CC[C@H]3C(C)(C)C[C@H](O)[C@H](O)[C@]3(C)[C@H]2[C@H](O)C1,> 100 µg/mL,8.8 µg/mL,17.5 µg/mL
C=C[C@]1(C)C=C2[C@H](O)C[C@H]3C(C)(C)CC[C@H](O)[C@]3(C)[C@H]2[C@H](O)C1,> 100 µg/mL,,
